Experimental data collected from several papers.
Each line is one published result; the experiments were not run side by side. Values after ≈ are worked out from the molar mass of the structure shown.

Compound	organism	assay	test system	conditions	endpoint	value
CCOC(=O)c1c(N)csc1-c1cn(-c2ccccc2)nc1-c1ccc(C)cc1	Bacillus subtilis	microbial killing, broth dilution			MBC	0.25 µg/mL (≈ 0.62 µM)
O=C1NC(=S)N/C1=C\c1c2ccccc2c(-c2ccc(N(c3ccccc3)c3ccccc3)cc2)c2ccccc12	Bacillus subtilis	microbial killing, broth dilution	ATCC6633		MBC	> 1000 µg/mL
CC(C)Oc1c(NC(=O)c2ccc(NC(=O)[C@H](CC(N)=O)NC(=O)c3ccc(NC(=O)c4ccc(C#N)cn4)cc3)cc2)ccc(C(=O)Nc2ccc(C(=O)O)cc2)c1O	Proteus vulgaris	microbial growth	DSM2140		MIC	0.06 µg/mL (≈ 0.0738 µM)
N#CC(=Cc1ccccc1O)C1=NC(=O)C(=Cc2cn(-c3ccccc3)nc2-c2ccccc2)S1	Bacillus subtilis	microbial growth, well diffusion		100000 µg/mL	inhibition zone	25 mm
CCCCCCC/C=C/C(=O)N1C(=O)/C(=C(\O)C2CCNCC2)C(=O)C1CC(C)C (centres unmarked)	Proteus vulgaris	microbial growth	ATCC33420		MIC	200 µg/mL (≈ 478 µM)
CCOC(=O)c1c(N)csc1-c1cn(-c2ccccc2)nc1-c1ccccc1	Bacillus subtilis	microbial growth, well diffusion		100000 µg/mL	inhibition zone	23 mm
C[C@@H](c1ncncc1F)[C@](O)(Cn1cncn1)c1ccc(F)cc1F	Acanthamoeba polyphaga	parasite growth, resazurin		96 h	IC50	28.9 µM
N#CC(=Cc1ccc(Cl)cc1)C1=NC(=O)C(=Cc2cn(-c3ccccc3)nc2-c2ccccc2)S1	Bacillus subtilis	microbial growth, well diffusion		100000 µg/mL	inhibition zone	22 mm
O=C1NC(=S)S/C1=C\c1ccc(-c2ccc(N(c3ccccc3)c3ccccc3)cc2)c2ccccc12	Bacillus subtilis	microbial killing, broth dilution	ATCC6633		MBC	> 1000 µg/mL
Cc1ccc(-n2cc(Cn3c(C(=O)O)nc4ccccc4c3=O)nn2)cc1	Nakaseomyces glabratus	microbial growth, broth dilution	ATCC90030	24 h	IC50	288 µg/mL
O=C(O)CN1C(=O)/C(=C/c2c3ccccc3c(-c3ccc(N(c4ccccc4)c4ccccc4)cc3)c3ccccc23)SC1=S	Bacillus subtilis	microbial killing, broth dilution	ATCC6633		MBC	> 1000 µg/mL
O=C(O)c1nc2ccccc2c(=O)n1Cc1cn(-c2ccccc2)nn1	Nakaseomyces glabratus	microbial growth, broth dilution	ATCC90030	24 h	IC50	566 µg/mL
Cc1c(NN=C2SC(C(C#N)=Cc3ccccc3)=NC2=O)c(=O)n(-c2ccccc2)n1C	Bacillus subtilis	microbial growth, well diffusion		100000 µg/mL	inhibition zone	17 mm
O=C(O)c1nc2ccccc2c(=O)n1Cc1cn(-c2ccc(F)cc2)nn1	Nakaseomyces glabratus	microbial growth, broth dilution	ATCC90030	24 h	IC50	422 µg/mL
CCCCCCC/C=C/C(=O)N1C(=O)/C(=C(/C)O)C(=O)C1CO (centres unmarked)	Proteus vulgaris	microbial growth	ATCC33420		MIC	> 200 µg/mL
O=C(O)c1nc2ccccc2c(=O)n1Cc1cn(-c2cccc(Cl)c2)nn1	Nakaseomyces glabratus	microbial growth, broth dilution	ATCC90030	24 h	IC50	278 µg/mL
C[C@@H]1[C@H](O)[C@@H](C)/C=C/C=C/C=C/C=C/C=C/C=C/C=C/[C@H](O[C@@H]2O[C@H](C)[C@@H](O)[C@H](N)[C@@H]2O)C[C@@H]2O[C@](O)(C[C@@H](O)C[C@@H](O)[C@H](O)CC[C@@H](O)C[C@@H](O)CC(=O)O[C@H]1C)C[C@H](O)[C@H]2C(=O)O	Cryptococcus neoformans	microbial growth	ATCC90113		IC50	0.75 µg/mL
